rRNA inh HTS: selective bacterial rRNA inhibition in E. coli | E. coli WT GFP vs humanized-ribosome RFP mutants, fluorescence, 24 h; hits give low values; DMSO median 0, no signal -100 | 350,000 tested, 1.6% active | GFP signal change (wild-type ribosome), % (no concentration beside the values) | AID 720706;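 active = significant combined selectivity score with lowered wild-type GFP, culture density cut under 30%, mutant RFP and density less affected; inactive = any of these conditions unmet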
SIRT5 inh: inhibitors of human sirtuin-5 desuccinylase; inhibition, % at 15 µM; 330,000 tested, 1.1% active; Q9NXA8; Purified SirT5, succinyl-peptide AMC, trypsin-coupled fluorescence; in the data active = inhibition above about 15%
Target sequence (Q9NXA8 whole entry, looked up): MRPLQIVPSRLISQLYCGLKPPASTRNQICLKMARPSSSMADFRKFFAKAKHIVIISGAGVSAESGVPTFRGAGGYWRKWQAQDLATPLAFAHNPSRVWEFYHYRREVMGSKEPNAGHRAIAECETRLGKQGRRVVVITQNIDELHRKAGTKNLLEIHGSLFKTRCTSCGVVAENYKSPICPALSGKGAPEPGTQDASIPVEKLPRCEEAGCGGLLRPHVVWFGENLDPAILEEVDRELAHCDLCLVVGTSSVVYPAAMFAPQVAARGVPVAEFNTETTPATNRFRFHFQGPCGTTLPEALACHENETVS
S100A4 MyoIIA: inhibitors of human S100A4 binding to myosin IIA peptide | inhibition, % at 10.7 µM | 360,000 tested, 0.14% active | S100A4/TAMRA-MyoIIA peptide fluorescence polarization | P26447 | AID 652163;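 active = mean inhibition of at least 70% across replicates, with every replicate also reaching that level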
Target sequence (P26447 whole entry, looked up): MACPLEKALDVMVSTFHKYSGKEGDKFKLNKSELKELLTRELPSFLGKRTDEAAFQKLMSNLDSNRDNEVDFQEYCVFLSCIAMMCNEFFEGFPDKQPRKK
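Compound dosing: one dose per compound; test system: human S100A4 monomer with TAMRA-labelled myosin IIA peptide; probe or stimulus: TAMRA-labelled myosin IIA heavy-chain peptide probe, 5 nM; medium: HEPES buffer with Ca2+, pH 7.2; schedule: 5 min incubation before reading; benchmarks: neutral control DMSO, positive control TFP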
ERAP1 HTS inh: inhibitors of human ERAP1 aminopeptidase; Q9NZ08; recombinant ERAP1, Leu-AMC fluorescence, 60 min; inhibition, % at 10.7 µM; 340,000 tested, 0.15% active;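 active = mean replicate inhibition of at least 30%, or all replicates individually reaching that 30% level; inactive = mean below 30% and not every replicate reaching it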;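 note: 0% = neutral control wells and 100% = L-leucinethiol positive control wells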
CFTR F508del cor: CFTR F508del correction in bronchial cells; activity (quench increase), % at 7.58 µM; CFBE cells, YFP halide quenching; stimulated with forskolin plus potentiator P3; % fluorescence drop versus neutral controls; 350,000 tested, 0.36% active;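 active = mean added fluorescence quench of at least 8% versus neutral control, with both replicates also reaching 8%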;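 note: cells transiently co-express mutant CFTR-F508del with the halide-sensitive YFP; corrector assay measuring rescue of mutant channel to the surface after 24 h compound exposure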
An asterisk follows results filed as active; ! = a repeat was not active. Sampled rows, rich in hits. Any-hit rate of the full collection: about 3.1%.

Screening c1ccc(CNc2nc(N3CCN(Cc4ccccc4)CC3)nc3ccccc23)cc1 returned rRNA inh HTS -42.9*, SIRT5 inh -7.1, S100A4 MyoIIA 0.0, ERAP1 HTS inh 0.0 and CFTR F508del cor -2.3.
`COc1ccc(-c2ccc3c(c2)C2CC3CCN2C(=O)C(C)(C)C)cc1` (stereo not given) gave rRNA inh HTS -29.9*, SIRT5 inh 0.9, S100A4 MyoIIA 4.9, ERAP1 HTS inh -1.1 and CFTR F508del cor 0.1.
For CC(C)NC(=O)N1C[C@H]2[C@@H](c3ccccc31)[C@@H](CO)N2C(=O)c1ccncc1 the results were rRNA inh HTS 5.4, SIRT5 inh 2.3, S100A4 MyoIIA 21.8, ERAP1 HTS inh -5.2 and CFTR F508del cor -2.6.
For Cn1cccc1/C=C1\SC(=Nc2ccc(O)cc2)NC1=O the results were rRNA inh HTS -25.2, SIRT5 inh -2.5, S100A4 MyoIIA 0.8 and CFTR F508del cor 12.0*.
Screening CCCC(C)C(=O)Nc1ccc(S(N)(=O)=O)cc1 (stereo not given) returned rRNA inh HTS 4.5, SIRT5 inh 11.2, S100A4 MyoIIA -3.8, ERAP1 HTS inh -6.1 and CFTR F508del cor 2.6.
COc1cccc(-c2cnc3c(c2)C(=O)N([C@H](C)CO)C[C@H](C)[C@H](CN(C)S(=O)(=O)c2cn(C)cn2)O3)c1 was read as rRNA inh HTS 3.8, SIRT5 inh -8.1, S100A4 MyoIIA -20.0, ERAP1 HTS inh -2.8 and CFTR F508del cor 0.2.
C[C@@H]1CCCCO[C@H](CN(C)S(=O)(=O)c2ccccc2)[C@H](C)CN([C@@H](C)CO)C(=O)c2cc(NS(=O)(=O)c3ccc(Cl)cc3)ccc2O1 was read as rRNA inh HTS -0.5, SIRT5 inh 11.5, S100A4 MyoIIA 2.9, ERAP1 HTS inh -1.5 and CFTR F508del cor 3.8.
For COc1ccccc1C#Cc1ccc2c(c1)O[C@@H](CN(C)Cc1cccnc1)[C@H](C)CN([C@H](C)CO)S2(=O)=O the results were SIRT5 inh -0.6, S100A4 MyoIIA 8.8, ERAP1 HTS inh 4.3 and CFTR F508del cor 8.2*.
For C[C@@H]1CCCCO[C@@H](CN(C)S(=O)(=O)c2ccc(F)cc2)[C@H](C)CN([C@H](C)CO)C(=O)c2cc(NS(=O)(=O)c3cn(C)cn3)ccc2O1 the results were rRNA inh HTS -2.6, SIRT5 inh -1.2, S100A4 MyoIIA 1.6, ERAP1 HTS inh 3.5 and CFTR F508del cor -1.3.
`COc1ccccc1-c1ccc([C@@H]2C[C@H]3[C@H](CON3C)CN2C(=O)c2ccco2)cc1` gave rRNA inh HTS -1.0, SIRT5 inh -3.5, S100A4 MyoIIA -5.1, ERAP1 HTS inh 1.3 and CFTR F508del cor 0.1.
CCOC(=O)C1CCN(C2=NC(=O)/C(=C/c3ccc(Cl)cc3)S2)CC1 was read as rRNA inh HTS -13.8, SIRT5 inh -0.5, S100A4 MyoIIA -7.5, ERAP1 HTS inh -2.4 and CFTR F508del cor 3.2.
For COc1ccc(Nc2cc(C)nc(N)n2)cc1 the results were rRNA inh HTS 3.4, SIRT5 inh -0.6, S100A4 MyoIIA -1.4, ERAP1 HTS inh 1.6 and CFTR F508del cor -3.2.
Screening Cc1cc(CNC(=S)Nc2ccc(Br)cc2Cl)nn1C returned rRNA inh HTS -46.8*, SIRT5 inh -1.8, S100A4 MyoIIA -3.1, ERAP1 HTS inh 1.1 and CFTR F508del cor -0.7.
`Cc1oc2ccc(O)cc2c1C(=O)c1ccc([N+](=O)[O-])cc1` gave rRNA inh HTS -14.2, SIRT5 inh -2.2, S100A4 MyoIIA 8.5, ERAP1 HTS inh -0.7 and CFTR F508del cor -3.4.
`O=C(CCN1C(=O)/C(=C\c2ccccc2F)SC1=S)Nc1ccc(C(=O)O)c(O)c1` gave rRNA inh HTS -22.2, SIRT5 inh 9.1, S100A4 MyoIIA 9.0, ERAP1 HTS inh -13.6 and CFTR F508del cor -1.3.
`C[C@@H]1CN([C@H](C)CO)C(=O)Cc2cc(NC(=O)CCN3CCOCC3)ccc2O[C@H]1CN(C)Cc1ccc2c(c1)OCO2` gave rRNA inh HTS 4.6, SIRT5 inh 6.0, S100A4 MyoIIA 123.2*, ERAP1 HTS inh 5.8 and CFTR F508del cor 0.3.
For CCOC(=O)NC(=O)COC(=O)CCCSc1nc2ccccc2s1 the results were rRNA inh HTS -26.6*, SIRT5 inh 1.1, S100A4 MyoIIA -1.2, ERAP1 HTS inh -1.3 and CFTR F508del cor -2.3.
For CCC1(C)Cc2ccccc2-c2nc[nH]c(=O)c21 (stereo not given) the results were rRNA inh HTS -12.3, SIRT5 inh -5.2, S100A4 MyoIIA -3.2, ERAP1 HTS inh 2.3 and CFTR F508del cor 8.6*.
Screening C[C@@H]1CCCCO[C@H](CN(C)S(=O)(=O)c2ccc(Cl)cc2)[C@H](C)CN([C@H](C)CO)C(=O)c2cc(NS(=O)(=O)c3ccc(F)cc3)ccc2O1 returned rRNA inh HTS 0.7, SIRT5 inh 20.3*, S100A4 MyoIIA 1.6, ERAP1 HTS inh 4.6 and CFTR F508del cor 0.2.
Screening COc1ccc(NC(=O)Nc2cccc3c2O[C@@H](CN(C)Cc2ccc(C(F)(F)F)cc2)[C@@H](C)CN([C@H](C)CO)C3=O)cc1 returned rRNA inh HTS -2.8, SIRT5 inh 21.4*, S100A4 MyoIIA -2.6, ERAP1 HTS inh -0.7 and CFTR F508del cor 1.2.
CO[C@@H]1CN(C)C(=O)c2ccc(NC(=O)c3ccc4c(c3)OCO4)cc2OC[C@@H](C)N(Cc2ccc3c(c2)OCO3)C[C@H]1C was read as rRNA inh HTS -5.2, SIRT5 inh 0.0, S100A4 MyoIIA 79.6*, ERAP1 HTS inh -2.9 and CFTR F508del cor 5.4.
`CC(NC(=O)c1cc(S(=O)(=O)N2CCOCC2)ccc1F)c1ccc(-n2ccnc2)cc1` (stereo not given) gave rRNA inh HTS 8.1, SIRT5 inh -3.8, S100A4 MyoIIA 2.4, ERAP1 HTS inh 3.8 and CFTR F508del cor 11.0*.
Screening CCOc1cc(/C=C/c2nc3cc(C)c(C)cc3s2)ccc1OCC(=O)N1CCOCC1 returned rRNA inh HTS -5.3, SIRT5 inh -2.2, S100A4 MyoIIA -3.0 and ERAP1 HTS inh 36.5*.
For CCOC(=O)C1C(=O)C=C(c2ccc(C)cc2)CC1c1ccccc1 (stereo not given) the results were rRNA inh HTS -14.4, SIRT5 inh -2.8, S100A4 MyoIIA 3.1, ERAP1 HTS inh -0.2 and CFTR F508del cor 2.3.
`CCS(=O)(=O)N1CCCCN2[C@H](CO)[C@H](c3ccc(-c4ccccc4)cc3)[C@H]2C1` gave rRNA inh HTS 0.9, SIRT5 inh 2.9, S100A4 MyoIIA 11.4, ERAP1 HTS inh 0.3 and CFTR F508del cor -2.7.
`COCCn1c(=O)[nH]c(=O)c2c1nc(-c1ccc(-c3ccc(Cl)cc3[N+](=O)[O-])o1)n2Cc1ccccc1` gave SIRT5 inh 1.6, S100A4 MyoIIA -3.6 and ERAP1 HTS inh 1.6.
COc1ccc(NC(=O)N(C)C[C@@H]2Oc3ccc(NC(=O)C4CC4)cc3CC(=O)N([C@H](C)CO)C[C@H]2C)cc1 was read as rRNA inh HTS 1.7, SIRT5 inh -1.6, S100A4 MyoIIA 6.8, ERAP1 HTS inh -2.3 and CFTR F508del cor 0.4.
